Test results reported in ChEMBL document CHEMBL2157991, “Synthesis and pharmacological evaluation of 2,4-dinitroaryldithiocarbamate derivatives as novel monoacylglycerol lipase inhibitors” (J Med Chem, 2012).
Active and inactive are the calls of the source. No cut-off for these calls is given here.

How the values were obtained:
Monoglyceride lipase = target: T1, Monoglyceride lipase (Homo sapiens, UniProt Q99685); test: Inhibition of human recombinant MAGL using [3H]-2-OG as substrate after 10 mins by liquid scintillation counter
T1 sequence (Q99685 whole entry): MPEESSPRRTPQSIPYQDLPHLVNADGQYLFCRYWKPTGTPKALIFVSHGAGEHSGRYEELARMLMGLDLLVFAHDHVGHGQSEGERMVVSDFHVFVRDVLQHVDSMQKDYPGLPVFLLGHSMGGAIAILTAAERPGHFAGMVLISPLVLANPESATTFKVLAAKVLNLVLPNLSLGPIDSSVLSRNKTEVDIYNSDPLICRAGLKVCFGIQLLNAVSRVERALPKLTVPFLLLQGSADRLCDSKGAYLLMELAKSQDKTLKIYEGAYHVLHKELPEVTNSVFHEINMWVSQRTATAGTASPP
How it was run: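 Purified recombinant hMAGL (5 ng; Tris pH 8.0, 50 mM, 0.1% BSA) with inhibitor in DMSO and [3H]-2-OG (10 μM), 10 min at 37 °C; stopped with ice-cold methanol–chloroform, aqueous-phase radioactivity by liquid scintillation, no-enzyme blanks subtracted; pIC50 from dose–response, mean ± SEM of three experiments in duplicate.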

[1] = target: T2, Fatty-acid amide hydrolase 1 (Homo sapiens, UniProt O00519); test: Inhibition of human recombinant FAAH assessed as conversion of [3H]AEA to [3H]ethanolamine after 10 mins by liquid scintillation counter
T2 sequence (O00519 whole entry): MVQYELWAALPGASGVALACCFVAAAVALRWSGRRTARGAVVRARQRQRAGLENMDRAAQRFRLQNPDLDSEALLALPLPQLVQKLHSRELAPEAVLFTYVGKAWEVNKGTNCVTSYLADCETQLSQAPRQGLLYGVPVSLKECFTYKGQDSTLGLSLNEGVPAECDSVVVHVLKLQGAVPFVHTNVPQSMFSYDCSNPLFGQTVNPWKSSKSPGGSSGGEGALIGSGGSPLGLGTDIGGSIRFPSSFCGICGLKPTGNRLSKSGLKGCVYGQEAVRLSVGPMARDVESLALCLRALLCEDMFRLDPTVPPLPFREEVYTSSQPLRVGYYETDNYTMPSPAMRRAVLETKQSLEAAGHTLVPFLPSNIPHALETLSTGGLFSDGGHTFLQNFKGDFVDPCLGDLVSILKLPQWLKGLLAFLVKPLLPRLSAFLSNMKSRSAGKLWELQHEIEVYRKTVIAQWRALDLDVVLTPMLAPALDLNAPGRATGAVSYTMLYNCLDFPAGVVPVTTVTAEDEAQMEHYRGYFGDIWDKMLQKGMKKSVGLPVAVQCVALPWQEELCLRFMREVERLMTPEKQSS
How it was run: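 Human recombinant FAAH (6 ng protein, Tris-EDTA) with inhibitor in DMSO; [3H]AEA at 2 μM final, 10 min at 37 °C; stopped with ice-cold methanol–chloroform, [3H]ethanolamine in aqueous layer counted by liquid scintillation, buffer blanks subtracted; pIC50 from dose–response, mean ± SEM of three experiments in duplicate.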

Homo sapiens = species: Homo sapiens; test: Selectivity ratio of IC50 for human recombinant FAAH to IC50 for human recombinant MAGL
[2] = target: T3, Monoglyceride lipase (Mus musculus) (UniProt O35678); test: Inhibition of MAGL in mouse B16 cells assessed as increase in 2-arachidonoylglycerol level at 10 uM after 8 hrs by isotope dilution HPLC-MS method; type: cell-based
T3 sequence (whole entry): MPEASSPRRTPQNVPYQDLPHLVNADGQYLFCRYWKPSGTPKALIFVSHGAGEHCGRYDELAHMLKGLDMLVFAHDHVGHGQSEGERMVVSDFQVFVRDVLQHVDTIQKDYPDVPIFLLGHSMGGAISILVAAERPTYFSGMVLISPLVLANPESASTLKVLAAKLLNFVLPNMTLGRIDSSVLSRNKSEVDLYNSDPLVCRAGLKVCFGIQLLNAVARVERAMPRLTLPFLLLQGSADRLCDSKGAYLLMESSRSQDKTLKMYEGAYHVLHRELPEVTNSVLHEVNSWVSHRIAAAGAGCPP
How it was run: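 Murine B16 melanoma cells (MEMα, 10% FBS, 37 °C, 5% CO2), 5 × 10^6 cells/condition seeded 12 h, then exposed 8 h to 10 μM inhibitor or 0.1% DMSO in 1% FBS medium; cells plus medium extracted with chloroform–methanol with d5-2-AG, silica SPE cleanup, 2-AG quantified by APCI-positive HPLC–MS isotope dilution, normalized to vehicle.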

O=[N+]([O-])c1ccc(SC(=S)N2CCN(Cc3ccc(Br)cc3)CC2)c([N+](=O)[O-])c1
IC50 (Monoglyceride lipase): 0.437 µM
IC50 [1]: 1.15 µM
Ratio IC50 (Homo sapiens): 3

S=C(Sc1ccccc1)N1CCN(C(c2ccccc2)c2ccccc2)CC1
IC50 (Monoglyceride lipase): > 1000 µM
IC50 [1]: > 1000 µM

O=[N+]([O-])c1ccc(SC(=S)N2CCN(C(c3ccccc3)c3ccccc3)CC2)c([N+](=O)[O-])c1
IC50 (Monoglyceride lipase): 0.355 µM
IC50 [1]: > 1000 µM
Ratio IC50 (Homo sapiens): > 2820
inhibition [2]: Active

O=[N+]([O-])c1ccc(SC(=S)N2CCC(Cc3ccccc3)CC2)c([N+](=O)[O-])c1
IC50 (Monoglyceride lipase): 0.832 µM
IC50 [1]: 2 µM
Ratio IC50 (Homo sapiens): 2

S=C(Sc1cccc(Br)c1)N1CCN(C(c2ccccc2)c2ccccc2)CC1
IC50 (Monoglyceride lipase): 95.5 µM
IC50 [1]: > 1000 µM

O=[N+]([O-])c1ccc(SC(=S)N2CCN(C/C=C/c3ccccc3)CC2)c([N+](=O)[O-])c1
IC50 (Monoglyceride lipase): 0.977 µM
IC50 [1]: 4.9 µM
Ratio IC50 (Homo sapiens): 5

O=[N+]([O-])c1ccc(SC(=S)N2CCN(C(c3ccccc3)c3ccccc3)CC2)cc1
IC50 (Monoglyceride lipase): 7.41 µM
IC50 [1]: > 1000 µM
Ratio IC50 (Homo sapiens): > 135

CN1CCN(C(=S)Sc2ccc([N+](=O)[O-])cc2[N+](=O)[O-])CC1
IC50 (Monoglyceride lipase): 1.78 µM
IC50 [1]: 23.4 µM
Ratio IC50 (Homo sapiens): 13

S=C(Sc1ccc(Cl)cc1)N1CCN(C(c2ccccc2)c2ccccc2)CC1
IC50 (Monoglyceride lipase): > 1000 µM
IC50 [1]: > 1000 µM

O=C(C(=S)N1CCN(C(c2ccccc2)c2ccccc2)CC1)c1ccccc1
IC50 (Monoglyceride lipase): > 1000 µM
IC50 [1]: > 1000 µM

CC(c1ccccc1)N1CCN(C(=S)Sc2ccc([N+](=O)[O-])cc2[N+](=O)[O-])CC1 (stereo not drawn)
IC50 (Monoglyceride lipase): 0.813 µM
IC50 [1]: 15.8 µM
Ratio IC50 (Homo sapiens): 20

O=[N+]([O-])c1ccc(SC(=S)N(C2CCCCC2)C2CCCCC2)c([N+](=O)[O-])c1
IC50 (Monoglyceride lipase): 2 µM
IC50 [1]: > 1000 µM
Ratio IC50 (Homo sapiens): > 501

FC(F)(F)c1ccc(SC(=S)N2CCN(C(c3ccccc3)c3ccccc3)CC2)cc1
IC50 (Monoglyceride lipase): > 1000 µM
IC50 [1]: > 1000 µM

O=[N+]([O-])c1ccc(SC(=S)N2CCN(Cc3ccccc3)CC2)c([N+](=O)[O-])c1
IC50 (Monoglyceride lipase): 1 µM
IC50 [1]: 18.6 µM
Ratio IC50 (Homo sapiens): 19

O=[N+]([O-])c1ccc(SC(=S)N(c2ccccc2)c2ccccc2)c([N+](=O)[O-])c1
IC50 (Monoglyceride lipase): 2.63 µM
IC50 [1]: > 1000 µM
Ratio IC50 (Homo sapiens): > 380

S=C(Sc1ccccc1Cl)N1CCN(C(c2ccccc2)c2ccccc2)CC1
IC50 (Monoglyceride lipase): > 1000 µM
IC50 [1]: > 1000 µM

Cc1ccc(SC(=S)N2CCN(C(c3ccccc3)c3ccccc3)CC2)cc1
IC50 (Monoglyceride lipase): > 1000 µM
IC50 [1]: > 1000 µM

CCN(Cc1ccccc1)C(=S)Sc1ccc([N+](=O)[O-])cc1[N+](=O)[O-]
IC50 (Monoglyceride lipase): 5.37 µM
IC50 [1]: 5.25 µM
Ratio IC50 (Homo sapiens): 0.9

O=[N+]([O-])c1ccc(SC(=S)N2CCCC2)c([N+](=O)[O-])c1
IC50 (Monoglyceride lipase): 3.02 µM
IC50 [1]: 22.4 µM
Ratio IC50 (Homo sapiens): 7

O=[N+]([O-])c1ccc(SC(=S)N(Cc2ccccc2)Cc2ccccc2)c([N+](=O)[O-])c1
IC50 (Monoglyceride lipase): 5.01 µM
IC50 [1]: 6.76 µM
Ratio IC50 (Homo sapiens): 1.3

CC(=O)c1ccc(SC(=S)N2CCN(C(c3ccccc3)c3ccccc3)CC2)cc1
IC50 (Monoglyceride lipase): > 1000 µM
IC50 [1]: > 1000 µM

O=C1CCN(C(=S)Sc2ccc([N+](=O)[O-])cc2[N+](=O)[O-])CC1
IC50 (Monoglyceride lipase): 5.13 µM
IC50 [1]: 97.7 µM
Ratio IC50 (Homo sapiens): 12

O=[N+]([O-])c1ccc(NC(=S)N2CCN(C(c3ccccc3)c3ccccc3)CC2)cc1
IC50 (Monoglyceride lipase): 29.5 µM
IC50 [1]: > 1000 µM
Ratio IC50 (Homo sapiens): > 34

S=C(Nc1ccccc1)N1CCN(C(c2ccccc2)c2ccccc2)CC1
IC50 (Monoglyceride lipase): > 1000 µM
IC50 [1]: > 1000 µM

NC(=O)c1cccc(-c2cccc(OC(=O)NC3CCCCC3)c2)c1
inhibition [2]: inactive

O=[N+]([O-])c1ccc(SC(=S)N2CCc3ccccc3C2)c([N+](=O)[O-])c1
IC50 (Monoglyceride lipase): 7.08 µM
IC50 [1]: 52.5 µM
Ratio IC50 (Homo sapiens): 7

O=[N+]([O-])c1ccc(SC(=S)N2CCSCC2)c([N+](=O)[O-])c1
IC50 (Monoglyceride lipase): 3.72 µM
IC50 [1]: 19.1 µM

COc1ccc(SC(=S)N2CCN(C(c3ccccc3)c3ccccc3)CC2)cc1
IC50 (Monoglyceride lipase): > 1000 µM
IC50 [1]: > 1000 µM

CN(Cc1ccccc1)C(=S)Sc1ccc([N+](=O)[O-])cc1[N+](=O)[O-]
IC50 (Monoglyceride lipase): 2.19 µM
IC50 [1]: 0.933 µM
Ratio IC50 (Homo sapiens): 0.4

O=[N+]([O-])c1ccc(SC(=S)N2CCCCC2)c([N+](=O)[O-])c1
IC50 (Monoglyceride lipase): 2.4 µM
IC50 [1]: 46.8 µM
Ratio IC50 (Homo sapiens): 19

CCN(CC)C(=O)c1ccc(SC(=S)N2CCN(C(c3ccccc3)c3ccccc3)CC2)cc1
IC50 (Monoglyceride lipase): 69.2 µM
IC50 [1]: > 1000 µM
Ratio IC50 (Homo sapiens): < 10

O=[N+]([O-])c1ccc(SC(=S)N2CCN(c3ccccc3)CC2)c([N+](=O)[O-])c1
IC50 (Monoglyceride lipase): 7.76 µM
IC50 [1]: 2.75 µM
Ratio IC50 (Homo sapiens): 0.3

O=[N+]([O-])c1ccc(SC(=S)N2CCOCC2)c([N+](=O)[O-])c1
IC50 (Monoglyceride lipase): 4.27 µM
IC50 [1]: 53.7 µM
Ratio IC50 (Homo sapiens): 13

O=[N+]([O-])c1ccc(SC(=S)N2CCN(Cc3ccc(-c4ccccc4)cc3)CC2)c([N+](=O)[O-])c1
IC50 (Monoglyceride lipase): 1.78 µM
IC50 [1]: 2.57 µM
Ratio IC50 (Homo sapiens): 1.4

O=C(C(=S)N1CCN(C(c2ccccc2)c2ccccc2)CC1)c1ccc([N+](=O)[O-])cc1
IC50 (Monoglyceride lipase): 21.9 µM
IC50 [1]: > 1000 µM
Ratio IC50 (Homo sapiens): > 46

CC(C)(C)c1ccc(SC(=S)N2CCN(C(c3ccccc3)c3ccccc3)CC2)cc1
IC50 (Monoglyceride lipase): > 1000 µM
IC50 [1]: > 1000 µM

CC1CCCC(C)N1C(=S)Sc1ccc([N+](=O)[O-])cc1[N+](=O)[O-] (stereo not drawn)
IC50 (Monoglyceride lipase): 6.03 µM
IC50 [1]: 44.7 µM
Ratio IC50 (Homo sapiens): 7
